{"data": "Results pooled from the literature", "gag-pol reverse transcriptase": "Gag-Pol polyprotein, reverse transcriptase (gag-pol, Human immunodeficiency virus 1, UniProt P03366)", "gyrA": "DNA gyrase subunit A (gyrA, Escherichia coli K-12, UniProt P0AES4)", "note": "Each line is one published result; the experiments were not run side by side."}
{"Compound": "Cc1cc(C)cc(S(=O)(=O)c2c(C(=O)NCCCNS(=O)(=O)c3ccc(F)cc3)[nH]c3ccc(Cl)cc23)c1", "target": "gag-pol reverse transcriptase", "assay": "enzyme activity, inhibitor, ELISA", "IC50 [nM]": 100}
{"Compound": "C/C(=C\\c1ccc(C#N)cc1)C(=O)Nc1ccc(C(=O)N[C@@H](CC(N)=O)C(=O)Nc2ccc(C(=O)Nc3ccc(C(=O)Nc4ccc(C(=O)O)cc4)c(O)c3OC(C)C)cc2)cc1", "target": "gyrA", "assay": "enzyme activity, inhibitor", "IC50 [nM]": 200}
{"Compound": "N#Cc1ccc(Nc2nc(N)cc(Oc3ccc(-c4ccccc4F)cc3)n2)cc1", "target": "gag-pol reverse transcriptase", "assay": "enzyme activity, inhibitor", "IC50 [nM]": 260}
{"Compound": "Cc1cc(C)cc(S(=O)(=O)c2c(C(=O)NCCCCNS(=O)(=O)c3ccc([N+](=O)[O-])cc3)[nH]c3ccc(Cl)cc23)c1", "target": "gag-pol reverse transcriptase", "assay": "enzyme activity, inhibitor, ELISA", "IC50 [nM]": 150}
{"Compound": "COc1ccc(-c2oc3ncnc(NCc4ccccc4)c3c2-c2ccc(OC)cc2)cc1", "target": "Receptor tyrosine-protein kinase erbB-2 (ERBB2, Homo sapiens, UniProt P04626)", "assay": "enzyme activity, inhibitor, radiometric", "IC50 [nM]": 4600}
{"Compound": "N#Cc1ccc(Nc2nc(N)cc(Oc3ccc(-c4ccc(C#N)cc4)cc3C#N)n2)cc1", "target": "gag-pol reverse transcriptase", "assay": "enzyme activity, inhibitor", "IC50 [nM]": 30}
{"Compound": "Cc1cc(C)cc(S(=O)(=O)c2c(C(=O)NCCCCNS(=O)(=O)c3ccc(Br)cc3)[nH]c3ccc(Cl)cc23)c1", "target": "gag-pol reverse transcriptase", "assay": "enzyme activity, inhibitor, ELISA", "IC50 [nM]": 150}
{"Compound": "CC(C)Oc1c(NC(=O)c2ccc(NC(=O)[C@H](CC(N)=O)NC(=O)c3ccc(NC(=O)CCc4ccc(C#N)cc4)cc3)cc2)ccc(C(=O)Nc2ccc(C(=O)O)cc2)c1O", "target": "gyrA", "assay": "enzyme activity, inhibitor", "IC50 [nM]": 1000}
{"Compound": "N#Cc1ccc(Nc2nc(N)cc(Oc3ccc(-c4ccccc4)cc3F)n2)cc1", "target": "gag-pol reverse transcriptase", "assay": "enzyme activity, inhibitor", "IC50 [nM]": 160}
{"Compound": "O=C1N=C(Nc2ccccc2)S/C1=C\\c1ccccc1OCc1cn(Cc2ccc(Cl)cc2)nn1", "target": "Aldo-keto reductase family 1 member A1 (AKR1A1, Homo sapiens, UniProt P14550)", "assay": "enzyme activity, inhibitor, absorbance", "conditions": "pH 6.2", "IC50 [nM]": 54000}
{"Compound": "CC1(C)C(/C=C/C=C2/N(CCCc3ccccc3)c3ccc4ccccc4c3C2(C)C)=[N+](CCCc2ccccc2)c2ccc3ccccc3c21", "target": "Protein arginine N-methyltransferase 6 (PRMT6, Homo sapiens, UniProt Q96LA8)", "assay": "enzyme activity, inhibitor, radiometric", "IC50 [nM]": 750}
{"Compound": "Cc1cc(C)cc(S(=O)(=O)c2c(C(=O)NCCCCNS(=O)(=O)c3ccccc3)[nH]c3ccc(Cl)cc23)c1", "target": "gag-pol reverse transcriptase", "assay": "enzyme activity, inhibitor, ELISA", "IC50 [nM]": 130}
{"Compound": "CC(C)Oc1c(NC(=O)c2ccc(NC(=O)[C@H](CC(N)=O)NC(=O)c3ccc(NC(=O)Cc4ccc(C#N)cc4)cc3)cc2)ccc(C(=O)Nc2ccc(C(=O)O)cc2)c1O", "target": "gyrA", "assay": "enzyme activity, inhibitor", "IC50 [nM]": 16300}
{"Compound": "CC[C@@H](C(=O)Nc1ccc(C(N)=O)c(F)c1)n1cc(OC)c(-c2cc(Cl)ccc2-n2cc(C(F)(F)F)nn2)cc1=O", "target": "Plasminogen (PLG, Homo sapiens, UniProt P00747)", "assay": "enzyme activity, inhibitor", "IC50 [nM]": 2100}
{"Compound": "CC(C)c1cccc2c(-c3ccccc3)cc(-c3ccc(-c4ccc(C(=O)O)cc4)[nH]3)nc12", "target": "Retinoic acid receptor alpha (RARA, Homo sapiens, UniProt P10276)", "assay": "reporter gene, antagonist", "IC50 [nM]": 15}
{"Compound": "CCCCCCCc1ccc(CCc2cccc(O)c2C(=O)O)cc1", "target": "Histone acetyltransferase p300 (EP300, Homo sapiens, UniProt Q09472)", "assay": "enzyme activity, inhibitor, radiometric", "IC50 [nM]": "> 200000"}
{"Compound": "COc1ccc(S(=O)(=O)NCCCCCNC(=O)c2[nH]c3ccc(Cl)cc3c2S(=O)(=O)c2cc(C)cc(C)c2)cc1", "target": "gag-pol reverse transcriptase", "assay": "enzyme activity, inhibitor, ELISA", "IC50 [nM]": 160}
{"Compound": "COc1c(C(=O)Nc2ccc(C(=O)O)cc2)ccc2nc(-c3cc(NC(=O)C(CC(N)=O)NC(=O)c4ccc(NC(=O)c5ccc(C#N)cc5)cc4)cn3C)[nH]c12 (stereo not drawn)", "target": "gyrA", "assay": "enzyme activity, inhibitor", "IC50 [nM]": 10900}
